Bioassay records from PubChem.
The entries come from a sample that favours hits as a whole.
T cruzi growth-1: T. cruzi proliferation inhibition; T. cruzi beta-gal in NIH3T3, GalScreen luminescence, 90 h; inhibition, % at 8.34 µM; 5.9% of 77,000 active;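 active means mean inhibition above about 93%, with at least 55% of replicates each passing it, limit read from the data, passing the limit was not always enough; inconclusive means only one of those two conditions holds; inactive means neither condition holds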
IDH1 R132H inh: inhibitors of human IDH1 R132H | 0.18% of 70,000 active | inhibition, % at 10 µM | AID 624101 | IDH1 R132H reductase, diaphorase/resazurin fluorescence, 60 min | O75874; in the data active means inhibition above about 34%; inconclusive means no clear call, values can overlap the other calls; inactive means below about 11%;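 further: 0% = DMSO and 100% = no enzyme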
GASC1 inh: blocks human GASC-1 (KDM4C) demethylase activity | inhibition, % at 12.5 µM | 0.15% of 96,000 active | AID 720574 | Q9H3R0 | GST-KDM4C 2-372, H3K9me3 peptide, LANCE TR-FRET;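 active means mean replicate inhibition above about 25%, with at least 55% of replicates also reaching it, limit read from the data, passing the limit was not always enough; inconclusive means only one of those two conditions met; inactive means neither condition met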
Target sequence (Q9H3R0 2-372 limits assumed): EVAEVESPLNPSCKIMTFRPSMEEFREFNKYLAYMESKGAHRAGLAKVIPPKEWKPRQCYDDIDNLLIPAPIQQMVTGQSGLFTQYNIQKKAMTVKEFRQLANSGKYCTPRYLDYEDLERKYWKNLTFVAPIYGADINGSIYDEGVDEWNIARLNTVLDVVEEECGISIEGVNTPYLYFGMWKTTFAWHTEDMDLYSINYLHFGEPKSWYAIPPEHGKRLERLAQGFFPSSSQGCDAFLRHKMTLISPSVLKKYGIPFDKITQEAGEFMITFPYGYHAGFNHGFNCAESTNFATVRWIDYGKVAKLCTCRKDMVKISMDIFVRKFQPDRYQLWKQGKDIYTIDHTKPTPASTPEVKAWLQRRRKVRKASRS
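Material: GST-tagged GASC-1 (JMJD2C) catalytic fragment, aa 2-372. Input: enzyme final amount 10 nM. Medium: HEPES buffer, pH 7.5, plus ascorbate. Reagent: H3K9me3 peptide substrate, Fe(II), 2-oxoglutarate. Doses: single dose. Times: reaction 30 min RT, detection step 1 h RT. Measured by: LANCE TR-FRET. Evaluation: Fall in 671/618 emission ratio as inhibition.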
T cruzi growth-2: Trypanosoma cruzi proliferation inhibition; shares compounds with T cruzi growth-1; T. cruzi beta-gal in NIH3T3, GalScreen luminescence, 90 h; inhibition, % at 8.35 µM; 72% of 5,600 active; AID 651739;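 active means mean replicate inhibition above about 95% and at least 55% of replicates individually reaching it, limit read from the data; inconclusive means only one of the two criteria is met; inactive means neither criterion is met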
T cruzi growth-3: blocks T. cruzi growth in NIH3T3 host cells; shares compounds with T cruzi growth-1; T. cruzi beta-gal in NIH3T3, GalScreen luminescence, 90 h; inhibition, % at 2.09 µM; 21% of 5,600 active; AID 651740;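 active means mean inhibition above about 95%, with at least 55% of replicates also reaching it, limit read from the data; inconclusive means meets just one of the two conditions; inactive means meets neither condition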;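 further: plate controls were neutral control median for no effect and positive control median for full effect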
NIH3T3 tox: kills mouse NIH/3T3 fibroblasts; 14% of 5,600 active; shares compounds with T cruzi growth-1; AID 651742; NIH/3T3 viability, CellTiter-Glo ATP luminescence, 90 h; cytotoxicity (signal decrease), % at 8.35 µM;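 active means mean signal decrease across replicates above about 35% based on untreated-well scatter, with enough replicates individually passing, limit read from the data; inconclusive means no rule stated though some were filed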;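 further: 0% = median of neutral control wells and 100% = median of positive control wells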
3T3 cytotox 2: kills mouse NIH/3T3 fibroblasts; 56% of 5,600 active; NIH/3T3 viability, CellTiter-Glo ATP luminescence, 90 h; inhibition, % at 24.9 µM; AID 651744; shares compounds with T cruzi growth-1;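 active means mean loss of cell viability signal at or above a set limit, and enough replicates individually reaching it; inconclusive means meets only the mean limit or only the replicate share; inactive means meets neither condition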;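 further: 0% = median of neutral control wells and 100% = median of positive control wells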
Starred values were filed as active, the others as inactive; ! = not active in a repeat.

`COC(=O)c1cccc(NC(=O)CN(c2cccc(F)c2)S(C)(=O)=O)c1C` gave IDH1 R132H inh 0.
For CCCNC(=O)C[C@H]1CC[C@@H]2[C@H](COC[C@@H](O)CN2Cc2ccccc2F)O1 the results were T cruzi growth-1 97*, GASC1 inh -3, T cruzi growth-2 40, T cruzi growth-3 -11, NIH3T3 tox 1 and 3T3 cytotox 2 9.
Screening CCOC(=O)c1c(NC(=O)Cn2cnc3ccccc3c2=O)sc(C)c1C returned IDH1 R132H inh 0.
Screening CN(C)c1ccc(NC(=O)CSc2nc3ccccc3c(=O)n2-c2ccc(Cl)cc2)cc1 returned IDH1 R132H inh 0.
Screening COc1cc(O)c2c(=O)c(O[C@@H]3O[C@H](CO[C@@H]4O[C@@H](C)[C@H](O)[C@@H](O)[C@H]4O)[C@@H](O)[C@H](O)[C@H]3O)c(-c3ccc(O)c(O)c3)oc2c1 returned IDH1 R132H inh -1.
Screening C[C@@H]1CN([C@H](C)CO)C(=O)c2cccc(NC(=O)NC3CCCCC3)c2O[C@H]1CN(C)Cc1ccc(-c2ccccc2)cc1 returned T cruzi growth-1 81 and GASC1 inh 0.
C[C@H](CO)N1C[C@H](C)[C@@H](CN(C)CC2CCCC2)Oc2cc(C3=CCCC3)ccc2S1(=O)=O was read as T cruzi growth-1 103*, IDH1 R132H inh 1, GASC1 inh -6, T cruzi growth-2 103*, T cruzi growth-3 65, NIH3T3 tox 8 and 3T3 cytotox 2 107*.
For CN1c2ccc(Br)cc2[C@@H]2[C@@H](CCN2S(=O)(=O)c2ccccc2F)[C@H]1CO the results were T cruzi growth-1 58 and GASC1 inh 1.
Screening COc1cccc(-c2ccc([C@@H]3[C@H](CO)N4CCCCN(S(=O)(=O)c5cccs5)C[C@@H]34)cc2)c1 returned T cruzi growth-1 89 and GASC1 inh -2.
For CO[C@@H]1CN(C)C(=O)c2ccc(NC(=O)NC(C)C)cc2OC[C@@H](C)N(Cc2ccccn2)C[C@@H]1C the results were T cruzi growth-1 64, IDH1 R132H inh 0 and GASC1 inh 3.
C[C@@H]1CCCCO[C@@H](CN(C)S(=O)(=O)c2ccccc2)[C@@H](C)CN([C@@H](C)CO)C(=O)c2cc(NC(=O)Nc3ccc(C(F)(F)F)cc3)ccc2O1 was read as T cruzi growth-1 105*, GASC1 inh 1, T cruzi growth-2 103*, T cruzi growth-3 106*, NIH3T3 tox 37* and 3T3 cytotox 2 63*.
`CN(C)C(=O)c1ccc(-c2ccc3c(c2)[C@H]2[C@H](CCN2C(=O)Cc2ccccn2)[C@@H](CO)N3C)cc1` gave T cruzi growth-1 inconclusive, GASC1 inh 2, T cruzi growth-2 106*, T cruzi growth-3 46, NIH3T3 tox -5 and 3T3 cytotox 2 -8.
For C[C@H]1CN([C@@H](C)CO)C(=O)c2cc(C#CCN(C)C)cnc2O[C@@H]1CN(C)Cc1ccccc1F the results were T cruzi growth-1 52, IDH1 R132H inh 0 and GASC1 inh 7.
For COc1ccc(C(=O)c2oc3ccccc3c2NC(=O)COc2ccc(F)cc2)cc1 the results were IDH1 R132H inh 0.
`C[C@@H]1CN([C@H](C)CO)S(=O)(=O)c2ccc(-c3ccccc3)cc2O[C@H]1CN(C)C(=O)C1CC1` gave T cruzi growth-1 116 and GASC1 inh 2.
`C[C@@H]1CCCCO[C@H](CN(C)C(=O)C2CCCCC2)[C@@H](C)CN([C@H](C)CO)C(=O)c2cc(N(C)C)ccc2O1` gave T cruzi growth-1 103*!, IDH1 R132H inh 0, GASC1 inh 2, T cruzi growth-2 52, T cruzi growth-3 32, NIH3T3 tox 8 and 3T3 cytotox 2 -9.
For C[C@@H]1CN([C@H](C)CO)S(=O)(=O)c2ccc(-c3ccncc3)cc2O[C@@H]1CN(C)Cc1cncnc1 the results were T cruzi growth-1 90, IDH1 R132H inh 0 and GASC1 inh -1.
